Measured values reported in ChEMBL document CHEMBL3272083, “Antiinflammatory and analgesic diastereoisomeric derivatives of indan-5-acetic acid” (J Med Chem, 1978).

How the values were obtained:
Rattus norvegicus [1] = assay: Analgesic activity in po dosed rat assessed as inhibition of phenylbenzoquinone-induced writhing administered in 1% w/v arabic gum; assay type: functional
Outline: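 Oral dosing in 1% w/v arabic gum vehicle. Read-out was antagonism of writhing produced by phenylbenzoquinone. ED50 with 95% confidence limits was calculated by Bliss's method.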

[2] = (§1) Gastrointestinal toxicity in po dosed rat assessed as ulcerogenic activity after 6 hrs administered in 1% w/v arabic gum; assay type: organism-based; conditions: in vivo, read-out: UD50
Outline: (§2)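 Fasted rats dosed orally, compound suspended in 1% w/v arabic gum. Stomachs examined 6 h after dosing; gastric ulcer intensity graded on a 0–3 scale. The 50% ulcerogenic dose (UD50) was read graphically.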

Rattus norvegicus [3] = assay: Antiinflammatory activity in po dosed rat assessed as inhibition of carrageenan-induced edema administered in 1% w/v arabic gum; assay type: functional
Outline: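 Given orally in 1% w/v arabic gum vehicle. Read-out was carrageenan-induced edema. ED50 and 95% confidence limits were derived by Bliss's method.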

Rattus norvegicus [4] = assay: as §1; assay type: organism-based; conditions: in vivo, 6 h; outline: as §2
[5] = Rattus norvegicus, po, read-out: ED50

CC(C)[C@@H]1Cc2ccc([C@H](C)C(=O)O)cc2C1
ED50 (Rattus norvegicus [1]; [5]): 9 mg/kg

CC(C)Cc1ccc(C(C)C(=O)O)cc1 (centres undefined) [IBUPROFEN]
TD50 at 6 h [2]: 40 mg/kg
ED50 (Rattus norvegicus [1]; [5]): 17 mg/kg
ED50 (Rattus norvegicus [3]; [5]): 44 mg/kg

CC1Cc2ccc(CC(=O)O)cc2C1 (racemic)
ED50 (Rattus norvegicus [1]; [5]): 175 mg/kg

CCC1Cc2ccc(C(C)C(=O)O)cc2C1 (racemic)
TD50 at 6 h [2]: 65 mg/kg
ED50 (Rattus norvegicus [1]; [5]): 6 mg/kg
ED50 (Rattus norvegicus [3]; [5]): 36 mg/kg

CC(C(=O)O)c1ccc2c(c1)CC(C(C)C)C2 (single isomer, unassigned; (+)) [ISOPROFEN]
UD50 (Rattus norvegicus [4]): 46 mg/kg
ED50 (Rattus norvegicus [1]): 10 mg/kg
ED50 (Rattus norvegicus [3]): 24 mg/kg

CC(C(=O)O)c1ccc2c(c1)CC(C(C)C)C2 (racemic) [ISOPROFEN]
TD50 at 6 h [2]: 62 mg/kg
ED50 (Rattus norvegicus [1]; [5]): 9 mg/kg
ED50 (Rattus norvegicus [3]; [5]): 29 mg/kg

CCC1Cc2ccc(CC(=O)O)cc2C1 (racemic)
TD50 at 6 h [2]: 125 mg/kg
ED50 (Rattus norvegicus [1]; [5]): 104 mg/kg
ED50 (Rattus norvegicus [3]; [5]): > 256 mg/kg

CC(C(=O)O)c1ccc2c(c1)CC(C(C)C)C2 (single isomer, unassigned; (-)) [ISOPROFEN]
UD50 (Rattus norvegicus [4]): 87 mg/kg
ED50 (Rattus norvegicus [1]): 17 mg/kg
ED50 (Rattus norvegicus [3]): 32 mg/kg

CC1Cc2ccc(C(C)C(=O)[O-])cc2C1.[Na+] (racemic)
ED50 (Rattus norvegicus [1]; [5]): 24 mg/kg

CC(C)C1Cc2ccc(CC(=O)O)cc2C1 (racemic)
TD50 at 6 h [2]: 335 mg/kg
ED50 (Rattus norvegicus [1]; [5]): 57 mg/kg
ED50 (Rattus norvegicus [3]; [5]): 155 mg/kg
